Data taken from ChEMBL document CHEMBL3393003, “1,2,3,9b-Tetrahydro-5H-imidazo[2,1-a]isoindol-5-ones as a new class of respiratory syncytial virus (RSV) fusion inhibitors. Part 2: identification of BTA9881 as a preclinical candidate” (Bioorg Med Chem Lett, 2015).
≈ marks a conversion by molar mass, not a printed value.

How the values were obtained:
[1] = test system: Respiratory syncytial virus; assay: Resistance index, ratio of EC50 for drug resistant respiratory syncytial virus B1 expressing F protein L141F mutant to EC50 for wild type Respiratory syncytial virus B1; assay type: functional
[2] = test system: Respiratory syncytial virus; assay: Resistance index, ratio of EC50 for drug resistant respiratory syncytial virus Long expressing F protein Q494L mutant to EC50 for wild type Respiratory syncytial virus Long
[3] = test system: Respiratory syncytial virus; assay: Resistance index, ratio of EC50 for VP-14637 resistant respiratory syncytial virus Long expressing F protein D489Y mutant to EC50 for wild type Respiratory syncytial virus Long
[4] = test system: Respiratory syncytial virus; assay: Antiviral activity against respiratory syncytial virus A2 infected in human Hep2 cells assessed as reduction in virus-induced cytopathic effect after 5 days by MTT assay; assay type: functional, organism-based; conditions: A2, HEp-2, 120 h
Method in brief: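 HEp2 cells (1.0 × 10⁴/well) infected at low moi (RSV A2 at moi 0.01) and added to serial compound dilutions; incubated 5 days at 37 °C, 5% CO₂. CPE read by MTT (1 mg/ml) metabolism after 2 h incubation.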

[5] = test system: Respiratory syncytial virus; assay: Antiviral activity against respiratory syncytial virus Long infected in human Hep2 cells assessed as reduction in virus-induced cytopathic effect after 5 days by MTT assay; assay type: functional, organism-based; conditions: HEp-2, 120 h
[6] = test system: Respiratory syncytial virus; assay: Antiviral activity against respiratory syncytial virus B1 infected in human Hep2 cells assessed as reduction in virus-induced cytopathic effect after 5 days by MTT assay; assay type: functional, organism-based; conditions: B1, HEp-2, 120 h
[7] = Lipophilicity, log D of the compound at pH 7.4 by chromatography; assay type: physicochemical; conditions: buffer
Method in brief: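 Effective logD measured chromatographically on an LC-ABZ column, octanol-saturated mobile phase at pH 7.4.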

[8] = Kinetic solubility in 0.01M HCl buffer at pH 2.0 by nephelometry; assay type: physicochemical; conditions: read-out: Kinetic_solubility
Method in brief: (§1)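 Compound dissolved in DMSO and added to 0.01 M HCl (pH 2) or pH 6.5 isotonic phosphate buffer, 1% final DMSO. Solubility range determined by nephelometry.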

[9] = Kinetic solubility in isotonic phosphate buffer at pH 6.5 by nephelometry; assay type: physicochemical; conditions: read-out: Kinetic_solubility; method in brief: as §1
[10] = Elimination half life in Sprague-Dawley rat at 2 mg/kg, iv; assay type: ADME, organism-based; set-up: dose 2 mg/kg, route intravenous; conditions: in vivo, read-out: beta t1/2 (converted)
[11] = Plasma clearance in Sprague-Dawley rat at 2 mg/kg, iv; assay type: ADME, organism-based; set-up: dose 2 mg/kg, route intravenous
[12] = Apparent volume of distribution in Sprague-Dawley rat at 2 mg/kg, iv; assay type: ADME, organism-based; set-up: dose 2 mg/kg, route intravenous; conditions: in vivo, read-out: Vz
[13] = Elimination half life in Sprague-Dawley rat at 19 mg/kg, po; assay type: ADME, organism-based; set-up: dose 19 mg/kg, route oral; conditions: in vivo, read-out: beta t1/2 (converted)
Method in brief: (§2)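 Male Sprague Dawley rats, n = 2, oral dose as suspension in hydroxypropylmethylcellulose, in carboxymethylcellulose, or in 0.5% HPMC/0.5% benzyl alcohol/0.4% Tween80. Cmax (µM), T1/2 and F (%) derived from plasma levels.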

[14] = Cmax in Sprague-Dawley rat at 19 mg/kg, po; assay type: ADME, organism-based; set-up: dose 19 mg/kg, route oral; conditions: in vivo; method in brief: as §2
[15] = Oral bioavailability in Sprague-Dawley rat at 19 mg/kg; assay type: ADME, organism-based; conditions: in vivo; method in brief: as §2
[16] = Elimination half life in Sprague-Dawley rat at 5.1 mg/kg, iv; assay type: ADME, organism-based; set-up: dose 5.1 mg/kg, route intravenous; conditions: in vivo, read-out: beta t1/2 (converted)
[17] = Plasma clearance in Sprague-Dawley rat at 5.1 mg/kg, iv; assay type: ADME, organism-based; set-up: dose 5.1 mg/kg, route intravenous
[18] = Apparent volume of distribution in Sprague-Dawley rat at 5.1 mg/kg, iv; assay type: ADME, organism-based; set-up: dose 5.1 mg/kg, route intravenous; conditions: in vivo, read-out: Vz
[19] = test system: Respiratory syncytial virus; assay: Potency shift index, ratio of EC50 for respiratory syncytial virus A2 infected in human Hep2 in presence of 1.5 mg/mL Alpha-1-acid glycoprotein to EC50 for respiratory syncytial virus A2 infected in human Hep2 in absence of Alpha-1-acid glycoprotein; assay type: functional
[20] = Cytotoxicity against human Hep2 cells assessed as reduction in cell viability after 5 days by MTT assay; assay type: cell-based, HEp-2
Method in brief: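 Uninfected HEp2 cells (1.0 × 10⁴/well) exposed to serial compound dilutions for 5 days at 37 °C, 5% CO₂. Viability read by MTT (1 mg/ml) metabolism after 2 h incubation.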

Compound: O=c1n(Cc2nc3ccccc3n2CCCCO)c2cnccc2n1C1CC1
- Ratio EC50 [1]: >345
- Ratio EC50 [2]: 10
- Ratio EC50 [3]: >20000

Compound: O=C(c1ccc(F)cc1)N1CCN2C(=O)c3ccncc3[C@]12c1ccc(Cl)cc1
- EC50 [4]: 0.11 µM

Compound: O=C(c1ccc(F)cc1)N1CCN2C(=O)c3cc[n+]([O-])cc3[C@]12c1ccc(Cl)cc1
- EC50 [4]: 0.17 µM

Compound: O=C(c1ccoc1)N1CCN2C(=O)c3ccncc3[C@]12c1ccc(Cl)cc1
- EC50 [4]: 0.01 µM
- EC50 [5]: 0.032 µM
- EC50 [6]: 0.085 µM
- chromatographic logD [7]: 2.5
- solubility kinetic [8]: 50 µg/mL (≈ 132 µM)
- solubility kinetic [9]: > 100 µg/mL
- half-life [10]: 2.4 h
- clearance [11]: 55 mL/min/kg
- Vd [12]: 11 L/kg
- half-life [13]: 3.1 h
- Cmax [14]: 0.77 µM
- bioavailability [15]: 35%

Compound: O=C(c1csc(-c2cccnc2)n1)N1CCN2C(=O)c3ccncc3[C@]12c1ccc(Cl)cc1
- EC50 [4]: 0.013 µM

Compound: O=C(c1ccc(F)nc1)N1CCN2C(=O)c3ccncc3[C@]12c1ccc(Cl)cc1
- EC50 [4]: 0.075 µM
- EC50 [5]: 0.13 µM
- EC50 [6]: 0.29 µM
- chromatographic logD [7]: 2.7
- solubility kinetic [8]: > 100 µg/mL
- solubility kinetic [9]: 25 µg/mL (≈ 61.2 µM)
- half-life [16]: 11 h
- clearance [17]: 4.3 mL/min/kg
- Vd [18]: 3.8 L/kg
- half-life [13]: 9.3 h
- Cmax [14]: 8.8 µM
- bioavailability [15]: 75%

Compound: O=C(c1ccc(F)cc1)N1CCN2C(=O)c3ccncc3[C@@]12c1ccc(Cl)cc1
- EC50 [4]: 14 µM

Compound: O=C(c1ccc(F)cc1)N1CCN2C(=O)c3cc[n+]([O-])cc3[C@@]12c1ccc(Cl)cc1
- EC50 [4]: 8.6 µM

Compound: O=C(c1ccoc1)N1CCN2C(=O)c3ccncc3[C@@]12c1ccc(Cl)cc1
- EC50 [4]: 0.67 µM

Compound: O=C(c1csc(-c2cccnc2)n1)N1CCN2C(=O)c3ccncc3[C@@]12c1ccc(Cl)cc1
- EC50 [4]: 0.92 µM

Compound: O=C(c1cccnc1)N1CCN2C(=O)c3ccncc3[C@@]12c1ccc(Cl)cc1
- EC50 [4]: > 1.2 µM

Compound: O=C(c1ccc(F)nc1)N1CCN2C(=O)c3ccncc3[C@@]12c1ccc(Cl)cc1
- EC50 [4]: 7.8 µM

Compound: Cn1cc(C(=O)N2CCN3C(=O)c4ccncc4[C@@]32c2ccc(Cl)cc2)c(C(F)(F)F)n1
- EC50 [4]: 0.0072 µM
- EC50 [5]: 0.0064 µM
- EC50 [6]: 0.1 µM
- chromatographic logD [7]: 3
- solubility kinetic [8]: > 100 µg/mL
- solubility kinetic [9]: 25 µg/mL (≈ 54.1 µM)

Compound: Cc1nnnn1N/C=C1\C=CC(=O)C(C(C2=C/C(=C/Nn3nnnc3C)C=CC2=O)c2ccc(O)cc2)=C1 (stereo unspecified)
- Ratio EC50 [3]: >2174

Compound: Cc1ccc(CCCO)c(NCc2ccc3nc(NCCCN4CCOCC4)n(Cc4nc(C)ccc4O)c3c2)c1
- Ratio EC50 [1]: >3333
- Ratio EC50 [2]: 11.5
- Ratio EC50 [3]: >10000

Compound: O=C(c1ccc(F)cc1)N1CCN2C(=O)c3ccncc3C12c1ccc(Cl)cc1 (racemic)
- Ratio EC50 [19]: 7.2
- half-life [10]: > 24 h
- clearance [11]: 2.7 mL/min/kg
- Vd [12]: 6 L/kg

Compound: O=C(c1ccc(F)cc1)N1CCN2C(=O)c3cc[n+]([O-])cc3C12c1ccc(Cl)cc1 (racemic)
- half-life [10]: 6.5 h
- clearance [11]: 2.4 mL/min/kg
- Vd [12]: 1.3 L/kg

Compound: O=C(Nc1ccc(F)cc1)N1CCN2C(=O)c3ccncc3C12c1ccc(Cl)cc1 (racemic)
- EC50 [4]: 1 µM
- CC50 at 120 h [20]: > 20 µM

Compound: O=C(NCc1ccc(F)cc1)N1CCN2C(=O)c3ccncc3C12c1ccc(Cl)cc1 (racemic)
- EC50 [4]: 0.93 µM
- CC50 at 120 h [20]: > 20 µM

Compound: O=C(NCCc1ccc(F)cc1)N1CCN2C(=O)c3ccncc3C12c1ccc(Cl)cc1 (racemic)
- EC50 [4]: 0.62 µM
- CC50 at 120 h [20]: > 20 µM

Compound: O=C(c1ccno1)N1CCN2C(=O)c3ccncc3C12c1ccc(Cl)cc1 (racemic)
- EC50 [4]: 0.37 µM
- CC50 at 120 h [20]: > 19 µM
